Screens as filed in PubChem BioAssay.
Statin myotox sup – suppressors of statin myotoxicity in C2C12 myotubes, primary screen, cell-based, single point, plate reader. rescue of ATP level, % at 7.49 µM. hit rate 0.78% among 330,000. C2C12 myotubes + simvastatin, ATP luminescence, 48 h; scaled: DMSO 0, geranylgeraniol control 100. AID 602340, 2012;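 active = mean ATP rescue above about 67%, or every replicate alone reaching that limit, limit read from the data, passing the limit was not always enough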;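 note: myotubes were challenged with 10 µM simvastatin during compound exposure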
SUMO Mot1 rescue – yeast Mot1-301 growth rescue at high temperature, primary screen, SUMOylation pathway inhibitor project, S. cerevisiae, ATP luminescence, 38.5C; S. cerevisiae Mot1-301 growth rescue; percent above DMSO median, 100 means doubled; growth rescue, % at 18.8 µM; hit rate 1% among 320,000;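 active = every valid replicate shows activation above 250% relative to neutral control wells; inactive = the rest, any valid replicate at or below 250%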;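 note: OY570 slx delta 5 strain wells were the positive control but not used for scaling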
Cneo AK release – Cryptococcus neoformans cell lysis inducers, primary screen, AK release luminescence, single concentration. C. neoformans lysis, adenylate kinase release luminescence, 4 h; normalised: neutral wells 0, clomiphene wells 100. lysis activity, % at 15 µM. hit rate 0.2% among 360,000. AID 651654, 2012;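 active = mean lysis activity across replicates of at least 80%, whatever share of replicates individually reach that level; inactive = mean lysis activity below 80%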
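read-out = cell lysis signal | test system = log-phase Cryptococcus neoformans yeast cells | input = cells at 5 × 10^6 per mL | medium = fresh YPD growth medium | signal = luminescent adenylate kinase detection reagent | timing = 4 h at 37 °C static, read 1 h later | dosing = single dose | controls = Clomiphene as positive lysis control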
Active calls of the source: *; / = no result given. Sampled rows, rich in hits. Any-hit rate of the full collection: about 1.5%.

SMILES	Statin myotox sup	SUMO Mot1 rescue	Cneo AK release
Cc1ccc(S(=O)(=O)Nc2ccc3c(c2)CC(=O)N([C@H](C)CO)C[C@@H](C)[C@@H](CN(C)Cc2ccc(C(F)(F)F)cc2)O3)cc1	67*	/	/
COc1ccc(-c2csc(NC(=O)CS(=O)(=O)c3ccccc3)n2)c(OC)c1	18	/	1
Cc1cc(NC(=O)CSc2nnc3c(C)cc4c(C)ccc(C)c4n23)no1	12	-1	0
O=C(C1CCCC1)N1CCCC(Nc2ccc(F)cc2)C1 (centres undefined)	8	1	0
O=[N+]([O-])c1ccccc1SN(Cc1ccccc1)c1ccccn1	/	376*	/
O=C(C[C@@H]1CC[C@H]2[C@@H](COC[C@@H](O)CN2Cc2cc(F)cc(F)c2)O1)NCc1cccc(F)c1	14	/	1
CS(=O)(=O)Nc1ccc(C(=O)N2CCN(c3ccccc3)CC2)cc1	115*	3	1
Cc1ccc(S(=O)(=O)Oc2ccc(/C=C(/NC(=O)c3ccccc3)C(=O)NCC(=O)O)cc2)cc1	/	6	/
CO[C@@H]1CN(C)C(=O)c2cc(NC(=O)C3CCOCC3)ccc2OC[C@@H](C)N(S(=O)(=O)c2ccc(Cl)cc2)C[C@H]1C	3	/	54
Cc1nn(-c2ccccc2)c(-c2ccccc2[N+](=O)[O-])c1C(=O)O	/	294*	-1
C[C@H](CO)N1C[C@H](C)[C@H](CN(C)Cc2ccc(Oc3ccccc3)cc2)Oc2c(NS(=O)(=O)c3ccc(Cl)cc3)cccc2C1=O	80*	/	3
CC(Cl)C(=O)NN=C(c1ccccc1)c1ccccc1 (centres undefined)	6	468*	-2
COc1ccc(/C=N/NC(=S)SC)cc1OC	/	-17	/
Cc1ccccc1NC(=O)c1ccc(C)c(S(=O)(=O)Nc2ccccn2)c1	97*	-22	-2
CNC[C@@H]1OCCCC[C@H](C)Oc2ccc(NC(=O)CCC(F)(F)F)cc2C(=O)N([C@H](C)CO)C[C@@H]1C	-15	/	/
C/C(=C\C(=O)c1ncc(C(F)(F)F)cc1Cl)N(C)C	/	-15	/
O=C(CCNS(=O)(=O)c1ccc(Cl)cc1)N1CCN(c2ccccn2)CC1	5	269*	-2
CCOc1nnc(C)c2c(C)n(-c3ccc(Cl)cc3)nc12	119*	226	-2
O=C1C(=Cc2ccncc2)CCCc2ccccc21	-2	/	-2
CCCC(=O)NC(=S)Nc1ccccc1N1CCOCC1	/	-1	/
C[C@H]1CN([C@@H](C)CO)C(=O)c2cc(-c3ccc(C(=O)N(C)C)cc3)cnc2O[C@@H]1CN(C)C(=O)c1ccncc1	6	/	1
Fc1ccccc1Nc1nc(N2CCOCC2)nc(N2CCOCC2)n1	-15	-2	-3
C[C@H](CO)N1C[C@H](C)[C@@H](CN(C)C(=O)Nc2ccc3c(c2)OCO3)OCCCC[C@H](C)Oc2ccc(NC(=O)c3ccncc3)cc2C1=O	/	/	-2
COc1cccc(S(=O)(=O)N[C@@H]2CC[C@H](CCNC(=O)Nc3cc(F)ccc3F)O[C@@H]2CO)c1	0	/	-4
CN(C)c1ccc(NS(=O)(=O)c2ccc(Cl)cc2)cc1	/	3	/
SMILES	Statin myotox sup	SUMO Mot1 rescue	Cneo AK release
C[C@H](CO)N1C[C@H](C)[C@@H](CN(C)C(=O)Nc2ccc(F)cc2)OCCCC[C@H](C)Oc2ccc(NC(=O)NC3CCCCC3)cc2C1=O	/	/	0
O=C(N/C(=C\c1ccc2c(c1)OCO2)C(=O)N1CCOCC1)c1cccs1	10	-1	-3
COCCNC(=O)c1ccc(CS(=O)(=O)c2cccc(C(F)(F)F)c2)o1	-2	-9	-1
Cc1noc(C)c1S(=O)(=O)Nc1ccc2c(c1)CC(=O)N([C@@H](C)CO)C[C@@H](C)[C@H](CN(C)S(C)(=O)=O)O2	5	/	-5
CCOC(=O)c1oc2ccccc2c1COC(=O)CNC(=O)c1ccccc1F	9	/	-1
CCCS(=O)(=O)NCc1cn2cccc(C)c2n1	4	161	-2
Cc1ccc(S(=O)(=O)c2nc(S(C)(=O)=O)sc2N2CCC(O)CC2)cc1	16	6	1
COc1ccc(S(=O)(=O)Nc2ccc3c(c2)C(=O)N([C@H](C)CO)C[C@H](C)[C@H](CN(C)S(=O)(=O)c2ccc(F)cc2)OCCCC[C@H](C)O3)cc1	107*	/	-3
C[C@@H]1CCCCO[C@@H](CN(C)CC2CC2)[C@@H](C)CN([C@H](C)CO)C(=O)c2cc(NS(C)(=O)=O)ccc2O1	/	/	-3
CC1(C)C(=O)Nc2ccccc2N1C(=O)CN1C(=O)NC(CCc2ccccc2)C1=O (centres undefined)	/	345*	/
O=C1OCCN1N1CCOC1=O	113*	/	3
CO[C@@H]1CN(C)C(=O)c2ccc(NS(C)(=O)=O)cc2OC[C@@H](C)N(C(=O)NC(C)C)C[C@H]1C	-3	/	0
O=C(C[C@H]1C[C@H]2c3cc(NC(=O)Nc4ccccc4F)ccc3O[C@H]2[C@@H](CO)O1)NC1CCCC1	5	/	0
CC1Cc2ccccc2N1C(=O)CSc1nnnn1C (centres undefined)	28	7	1
CO[C@@H](CN(C)C(=O)c1ccccc1F)[C@@H](C)CN([C@@H](C)CO)S(=O)(=O)c1ccccc1	5	/	-12
Cc1ccc(S(=O)(=O)Nc2ccc3c(c2)C(=O)N([C@@H](C)CO)C[C@@H](C)[C@@H](CN(C)Cc2ccc(Cl)c(Cl)c2)OCCCC[C@@H](C)O3)cc1	/	/	2
O=C(C[C@@H]1CC[C@@H](NC(=O)C2CCC2)[C@H](CO)O1)Nc1nccs1	-11	/	7
CC(C)NC(=O)N(C)C[C@@H]1OCCCC[C@H](C)Oc2ccc(NS(=O)(=O)c3cccs3)cc2C(=O)N([C@H](C)CO)C[C@@H]1C	/	/	-1
O=C(Nc1cccc(-c2nc3ccccc3[nH]2)c1)c1cccc(NC(=O)c2ccco2)c1	-83	-1	0
CCNC(=O)C[C@@H]1CC[C@@H]2[C@H](COC[C@@H](O)CN2C(=O)Nc2cccc(OC)c2)O1	7	/	-2
COc1ccc2c(c1)OC[C@H]1[C@H]2N2C(=O)c3cc(OC)ccc3NC(=O)[C@@]2(C)[C@H]1c1ccccc1	-1	356*	-7
C[C@@H]1CN([C@@H](C)CO)S(=O)(=O)c2ccc(C#CC3(O)CCCC3)cc2O[C@H]1CN(C)C(=O)c1ccccc1	-29	/	-1
O=C(C1CCOCC1)N1CC[C@@H]2[C@@H](CO)Nc3ccc(Br)cc3[C@@H]21	8	/	91*
Cc1ccc(S(=O)(=O)Nc2ccc3c(c2)C(=O)N([C@@H](C)CO)C[C@H](C)[C@@H](CN(C)C(=O)C2CCCCC2)OCCCC[C@@H](C)O3)cc1	/	/	3
O=S(=O)(c1ccccc1)c1nc(-c2ccco2)oc1N1CCCCCC1	105*	-1	6
CCCSC1=N/C(=C\c2ccsc2)C(=O)S1	103*	-4	-2
CC(C)NC(=O)N(C)C[C@H]1Oc2ccc(NC(=O)Nc3ccc(C(F)(F)F)cc3)cc2C(=O)N([C@@H](C)CO)C[C@H]1C	11	/	43
